The record followed here is ChEMBL document CHEMBL1148625, “3-(1,1-dioxo-2H-(1,2,4)-benzothiadiazin-3-yl)-4-hydroxy-2(1H)-quinolinones, potent inhibitors of hepatitis C virus RNA-dependent RNA polymerase” (J Med Chem, 2006).

A short description of data set [1]: Cmax in Sprague-Dawley rat at 1.3 mg/kg, iv or 3.4 mg/kg, po. It is filed as ADME, organism-based. The conditions noted are these: in vivo. The essentials:
(§1)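 Single intravenous or oral doses given to Sprague-Dawley rats. Values are reported as means: Cmax (ng/mL), half-life (min), plasma clearance (mL/min/kg), steady-state volume of distribution (L/kg) and oral bioavailability F (%).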

Data set [2] in a line: Cmax in Beagle dog at 0.8 mg/kg, iv or 4.0 mg/kg, po. Format: ADME, organism-based, Canis lupus familiaris. As to conditions: in vivo. The method in brief:
(§2)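 Single-dose study, with separate intravenous and oral administrations at the listed mg/kg. Plasma concentrations were followed over time, and mean values were derived for Cmax, T1/2, clearance (mL/min/kg), Vdss (L/kg) and oral bioavailability (%).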

Data set [3] can be described thus: Cmax in cynomolgus monkey at 0.8 mg/kg, iv or 4.0 mg/kg, po. As to conditions: in vivo. Format: ADME, organism-based, Macaca fascicularis. The method in brief:
as §2

Data set [4] is described as follows: Clearance in cynomolgus monkey at 0.8 mg/kg, iv or 4.0 mg/kg, po. Format: ADME, organism-based, Macaca fascicularis. As to conditions: in vivo. The method in brief:
as §2

A short description of data set [5]: Oral bioavailability in Sprague-Dawley rat at 1.3 mg/kg, iv or 3.4 mg/kg, po. It is filed as ADME, organism-based. As to conditions: in vivo. The method in brief: as §1
Data set [6] can be described thus: Oral bioavailability in cynomolgus monkey at 0.8 mg/kg, iv or 4.0 mg/kg, po. It is filed as ADME, organism-based, Macaca fascicularis. The conditions noted are these: in vivo. The method in brief:
as §2

A short description of data set [7]: Volume of distribution in Sprague-Dawley rat at 1.3 mg/kg, iv or 3.4 mg/kg, po. It is filed as ADME, organism-based. As to conditions: in vivo, read-out: Vdss. The essentials: as §1
Data set [8] in a line: Volume of distribution in Beagle dog at 0.8 mg/kg, iv or 4.0 mg/kg, po. It is filed as ADME, organism-based, Canis lupus familiaris. The conditions noted are these: in vivo, read-out: Vdss. The essentials: as §2
Data set [9] in a line: Volume of distribution in cynomolgus monkey at 0.8 mg/kg, iv or 4.0 mg/kg, po. It is filed as ADME, organism-based, Macaca fascicularis. As to conditions: in vivo, read-out: Vdss. The essentials:
as §2

For data set [10], the system named is Hepatitis C virus. As to the kind of experiment: Protein binding in Huh7 cells using HCV 1b replicon by a replicon cell assay. It is filed as functional, organism-based, Hepacivirus hominis. As to conditions: genotype 1b, Huh-7. The method in brief: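 Replicon assay in Huh-7 cells run with α-acid glycoprotein, human serum albumin, or both added to the medium, to assess the effect of plasma protein binding on cellular activity.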
(In general: In antiviral work, replicon cells carry a viral genome segment that copies itself.)

Data set [11] relates to Hepatitis C virus. As to the kind of experiment: Protein binding in Huh7 cells using HCV 1b replicon by a replicon cell assay in presence of HSA. Format: functional, organism-based, Hepacivirus hominis. As to conditions: genotype 1b, Huh-7.
Data set [12] deals with Cytochrome P450 2C9 (Homo sapiens, UniProt P11712). Nature of the data set: Inhibition of CYP2C9 isozyme. It is filed as ADME.
Chain of Cytochrome P450 2C9 (P11712 whole entry): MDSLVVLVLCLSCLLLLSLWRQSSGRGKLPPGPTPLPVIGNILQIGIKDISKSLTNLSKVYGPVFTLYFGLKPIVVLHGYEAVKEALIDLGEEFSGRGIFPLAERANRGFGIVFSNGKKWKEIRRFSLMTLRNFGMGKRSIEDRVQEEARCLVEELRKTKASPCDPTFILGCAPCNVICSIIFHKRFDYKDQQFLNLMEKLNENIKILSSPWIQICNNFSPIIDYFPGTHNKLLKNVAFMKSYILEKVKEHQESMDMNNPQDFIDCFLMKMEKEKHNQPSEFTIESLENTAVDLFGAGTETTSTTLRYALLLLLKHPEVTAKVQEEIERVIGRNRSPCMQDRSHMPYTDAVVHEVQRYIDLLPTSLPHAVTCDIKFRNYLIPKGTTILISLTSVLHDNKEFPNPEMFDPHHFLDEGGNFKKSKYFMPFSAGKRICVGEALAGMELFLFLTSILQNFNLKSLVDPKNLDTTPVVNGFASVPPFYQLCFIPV
A short description of data set [13]: Half life in Sprague-Dawley rat at 1.3 mg/kg, iv or 3.4 mg/kg, po. Format: ADME, organism-based. The conditions noted are these: in vivo. The essentials:
as §1

The target in data set [14] is T1, RNA-directed RNA polymerase (Hepacivirus hominis, UniProt O39930). As to the kind of experiment: Inhibitory activity against HCV delta 21 NS5B RNA polymerase by SPA assay. The arrangement: species or system Hepatitis C virus subtype 1b.
T1 sequence (O39930 whole entry): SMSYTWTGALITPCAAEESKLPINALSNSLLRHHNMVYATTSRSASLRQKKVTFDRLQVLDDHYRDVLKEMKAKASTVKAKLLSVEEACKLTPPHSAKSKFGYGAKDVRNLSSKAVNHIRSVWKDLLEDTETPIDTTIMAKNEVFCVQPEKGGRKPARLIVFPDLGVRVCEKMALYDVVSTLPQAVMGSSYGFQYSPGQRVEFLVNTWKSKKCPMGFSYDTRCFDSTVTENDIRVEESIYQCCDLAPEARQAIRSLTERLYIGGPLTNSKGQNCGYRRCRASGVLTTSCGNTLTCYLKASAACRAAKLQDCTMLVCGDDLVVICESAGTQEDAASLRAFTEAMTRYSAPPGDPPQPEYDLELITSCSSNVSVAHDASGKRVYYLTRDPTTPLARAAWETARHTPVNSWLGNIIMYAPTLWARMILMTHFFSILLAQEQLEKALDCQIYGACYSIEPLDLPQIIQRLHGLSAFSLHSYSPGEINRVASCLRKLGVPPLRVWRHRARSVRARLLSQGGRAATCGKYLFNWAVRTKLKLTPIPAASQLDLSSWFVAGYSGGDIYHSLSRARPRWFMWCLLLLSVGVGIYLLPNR
Data set [15] deals with RNA-directed RNA polymerase (Hepacivirus hominis) (UniProt O39930). Nature of the data set: Inhibition of HCV RNA replication in Huh7 cells. It is filed as functional, cell-based. As to conditions: Huh-7. The method in brief: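 Huh-7 subgenomic replicon cells were seeded at 3 × 10³/well in DMEM with 10% FCS, 1% NEAA and 1 mg/mL G418, and allowed 4 h to attach. Eleven 2.5-fold DMSO dilutions were added (final 10,000 to 1.0 nM) and cells incubated 40 h. Neo RNA was measured by TaqMan RT-PCR, normalised to cyclophilin against DMSO controls; n = 8 wells per dilution.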
Chain of RNA-directed RNA polymerase (Hepacivirus hominis) (O39930 1-591): as the sequence (O39930 whole entry) above

Data set [16] deals with T1, RNA-directed RNA polymerase. Nature of the data set: Inhibitory activity against HCV 2a NS5B RNA polymerase. The arrangement: species or system Hepatitis C virus genotype 2.
For data set [17], the target named is RNA-directed RNA polymerase (Hepacivirus hominis) (UniProt O39930). Nature of the data set: Inhibitory activity against HCV 3a NS5B RNA at 10 uM.
The target of data set [18] is Genome polyprotein (GB virus-B, UniProt Q69422). Nature of the data set: Inhibitory activity against virus GBV-B polymerase.
Chain of Genome polyprotein (Q69422 2275-2864 limits assumed): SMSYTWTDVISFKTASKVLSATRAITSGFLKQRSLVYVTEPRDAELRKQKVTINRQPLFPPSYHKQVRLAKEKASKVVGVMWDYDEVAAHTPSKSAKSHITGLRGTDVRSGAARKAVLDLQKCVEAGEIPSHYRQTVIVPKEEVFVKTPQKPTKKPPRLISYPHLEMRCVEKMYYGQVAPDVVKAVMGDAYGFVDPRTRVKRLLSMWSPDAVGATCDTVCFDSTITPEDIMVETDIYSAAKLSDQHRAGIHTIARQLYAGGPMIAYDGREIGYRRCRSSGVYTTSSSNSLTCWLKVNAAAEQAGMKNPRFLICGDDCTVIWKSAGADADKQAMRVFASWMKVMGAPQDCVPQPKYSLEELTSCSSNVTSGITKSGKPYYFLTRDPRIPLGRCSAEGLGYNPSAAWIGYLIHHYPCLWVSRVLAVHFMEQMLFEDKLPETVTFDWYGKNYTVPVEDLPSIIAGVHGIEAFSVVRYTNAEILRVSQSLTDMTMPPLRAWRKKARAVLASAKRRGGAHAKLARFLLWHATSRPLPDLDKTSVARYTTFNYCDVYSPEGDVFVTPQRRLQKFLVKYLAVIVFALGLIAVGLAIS
Data set [19] has as its target T2, DNA polymerase alpha catalytic subunit (Homo sapiens, UniProt P09884).
T2 sequence (P09884 whole entry): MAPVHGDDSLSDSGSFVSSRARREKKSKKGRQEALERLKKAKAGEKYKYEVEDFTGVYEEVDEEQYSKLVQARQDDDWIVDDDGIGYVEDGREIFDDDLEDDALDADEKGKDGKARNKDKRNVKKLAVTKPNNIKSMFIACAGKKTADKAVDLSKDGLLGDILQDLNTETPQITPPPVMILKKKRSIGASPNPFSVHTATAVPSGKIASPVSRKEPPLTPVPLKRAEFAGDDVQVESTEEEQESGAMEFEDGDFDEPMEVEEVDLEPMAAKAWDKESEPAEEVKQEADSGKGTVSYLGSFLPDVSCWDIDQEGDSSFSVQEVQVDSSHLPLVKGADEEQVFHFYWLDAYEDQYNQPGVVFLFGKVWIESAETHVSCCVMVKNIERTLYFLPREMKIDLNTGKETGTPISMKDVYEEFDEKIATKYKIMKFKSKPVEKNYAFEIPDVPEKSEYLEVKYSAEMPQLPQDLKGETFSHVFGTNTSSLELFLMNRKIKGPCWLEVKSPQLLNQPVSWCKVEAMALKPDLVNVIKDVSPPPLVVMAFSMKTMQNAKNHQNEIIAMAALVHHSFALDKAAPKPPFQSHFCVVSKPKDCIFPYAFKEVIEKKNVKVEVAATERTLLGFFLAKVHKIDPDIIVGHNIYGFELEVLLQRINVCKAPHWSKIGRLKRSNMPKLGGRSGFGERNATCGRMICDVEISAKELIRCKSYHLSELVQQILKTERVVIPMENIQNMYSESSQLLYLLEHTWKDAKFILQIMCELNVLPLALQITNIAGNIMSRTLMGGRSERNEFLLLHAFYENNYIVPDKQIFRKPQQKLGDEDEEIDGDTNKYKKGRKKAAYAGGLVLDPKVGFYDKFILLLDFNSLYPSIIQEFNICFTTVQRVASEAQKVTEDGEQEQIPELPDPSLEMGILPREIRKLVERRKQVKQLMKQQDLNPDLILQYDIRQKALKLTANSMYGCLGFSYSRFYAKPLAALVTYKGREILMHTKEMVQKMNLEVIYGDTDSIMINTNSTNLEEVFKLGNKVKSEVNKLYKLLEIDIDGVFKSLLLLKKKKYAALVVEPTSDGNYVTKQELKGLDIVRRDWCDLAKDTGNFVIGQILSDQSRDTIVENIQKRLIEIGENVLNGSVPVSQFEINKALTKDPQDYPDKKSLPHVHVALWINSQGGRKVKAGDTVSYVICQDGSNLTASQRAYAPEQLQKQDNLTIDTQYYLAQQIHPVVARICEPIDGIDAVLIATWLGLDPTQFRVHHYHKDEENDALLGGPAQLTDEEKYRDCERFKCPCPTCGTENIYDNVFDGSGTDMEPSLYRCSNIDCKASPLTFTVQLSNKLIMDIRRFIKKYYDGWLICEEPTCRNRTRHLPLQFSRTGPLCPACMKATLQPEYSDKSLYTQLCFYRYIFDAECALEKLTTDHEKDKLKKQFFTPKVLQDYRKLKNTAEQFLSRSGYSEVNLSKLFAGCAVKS
As to the kind of experiment: Inhibitory activity against human DNA-polymerase-alpha.

Data set [20] concerns the target DNA polymerase beta (Homo sapiens, UniProt P06746). Nature of the data set: Inhibitory activity against human DNA-polymerase-beta.

As a reminder, the Cmax is the maximum level reached in the sampled fluid or tissue. One may read the bioavailability as the share of a dose that reaches the circulation, judged against a reference dose that is usually intravenous. For orientation: EC50 means the concentration giving half of the maximal effect. A word on the IC50: it is the concentration needed to halve the response being measured. Broadly, the half-life is how long it takes for the measured level to halve. As usually defined, the EC90 is the concentration at which the effect reaches the 90% level. By inhibition is commonly meant the change of the read-out against control, counted positive when it falls. As for `O=c1c(C2=Nc3ccccc3S(=O)(=O)N2)c(O)c2cc(F)ccc2n1CCC1CC1`, the Cmax was found to be 4140 ng/mL in [1], 4460 ng/mL in data set [2] and 5440 ng/mL in [3]. This molecule also gave a clearance in data set [4] of 0.76 mL/min/kg. Besides, the bioavailability in data set [5] was 44%; in [6] it was greater than 53%. Moreover, the figures for the Vd in data set [7], in data set [8] and in data set [9] were 0.36 L/kg, 0.15 L/kg and 0.11 L/kg, respectively. Moreover, the EC50 was found to be 0.038 µM in data set [10] and 13 µM in data set [11]. Further, the IC50 in data set [12] is 1 µM; in data set [14], 0.01 µM; in data set [16], 0.013 µM; in data set [18], greater than 50 µM; in [19] it was greater than 50 µM; in data set [20], greater than 50 µM. Besides, the half-life in [13] came out at 3.04 h. In data set [15], this molecule had an EC90 of 0.207 µM. Besides, the inhibition in data set [17] turned out to be 60%.
